Data reported in ChEMBL document CHEMBL3994624, “Antimalarial Pyrido[1,2-a]benzimidazoles: Lead Optimization, Parasite Life Cycle Stage Profile, Mechanistic Evaluation, Killing Kinetics, and in Vivo Oral Efficacy in a Mouse Model” (J Med Chem, 2017).
≈ marks a conversion by molar mass, not a printed value. Calls of active or inactive are those of the source. The rule behind the calls is not given here.

Tests used:
Plasmodium falciparum [1] = assay: Ratio of IC50 for chloroquine-sensitive Plasmodium falciparum NF54 early 2/3 stage gametocytes to IC50 for chloroquine-sensitive Plasmodium falciparum NF54 late 4/5 stage gametocytes; type: functional
How it was run: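 Early (stage II/III) and late (stage IV/V) gametocytes tested in parallel luciferase reporter assays; stage preference = EG IC50/LG IC50.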

[2] = Volume of distribution in C57/Bl6 mouse at 2.5 mg/kg, iv by LC-MS method; type: ADME, organism-based; details: in vivo
How it was run: (§1)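 Mice (n=3) given a single intravenous dose of 2.5 mg/kg in dimethylacetamide:polyethylene glycol:propylene glycol/ethanol (4:1) at 1:3:6; 24 h sampling. Parameters were fitted by nonlinear mixed-effects two-compartment model with first-order elimination.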

Plasmodium berghei [3] = assay: Antimalarial activity against GFP-fused Plasmodium berghei ANKA infected in mouse assessed as protection against parasitemia at 50 mg/kg, po administered once daily for 4 days measured 30 days post infection by light microscopy; type: functional, organism-based
How it was run: (§2)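 P. berghei-infected mice, 3 per group. Compound formulated in 90/10 Tween80/ethanol (v/v), diluted 10-fold with water, given orally once daily at 4, 24, 48 and 72 h post-infection. Outcomes: % parasitemia reduction versus untreated control, mean survival days, and cured/infected. Mice with <40% reduction euthanized on day 4.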

Plasmodium falciparum [4] = assay: Anti-plasmodial activity against chloroquine-sensitive Plasmodium falciparum NF54 by [3H]-hypoxanthine incorporation assay; type: functional
How it was run: (§3)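 P. falciparum asexual blood-stage growth inhibition by [3H]hypoxanthine incorporation; chloroquine and artesunate run as reference drugs in every experiment; IC50 given as mean of ≥2 independent experiments.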

Plasmodium berghei [5] = assay: Antimalarial activity against GFP-fused Plasmodium berghei ANKA infected in mouse assessed as mouse mean survival days at 50 mg/kg, po administered once daily for 4 days; type: functional
How it was run: (§4)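 P. berghei-infected mice (n=3 per dose) dosed orally once daily on 4 consecutive days at 4, 24, 48 and 72 h after infection; compound in 90/10 Tween80/ethanol (v/v) diluted 10-fold with water. Read-outs were % parasitemia reduction, mean survival time in days and cure; mice with <40% parasitemia reduction euthanized on day 4.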

Plasmodium berghei [6] = assay: Antimalarial activity against GFP-fused Plasmodium berghei ANKA infected in mouse assessed as mouse mean survival days at 30 mg/kg, po administered once daily for 4 days; type: functional; how it was run: as §4
Mus musculus [7] = assay: AUC (0 to infinity) in C57/Bl6 mouse at 10 mg/kg, po administered via gavage by LC-MS method; type: ADME, organism-based; set-up: dose 10 mg/kg, route oral, time infinity; details: in vivo
How it was run: (§5)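 Mice (n=3) given a single oral dose of 10 mg/kg as a suspension in […] HPMC; plasma sampled over 24 h. Parameters were estimated by nonlinear mixed-effects modelling with a two-compartment disposition model, first-order absorption and elimination.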

CHO = assay: Cytotoxicity against CHO cells after by MTT assay; type: cell-based; details: Cricetulus griseus
[8] = Oral bioavailability in C57/Bl6 mouse at 10 mg/kg administered via gavage by LC-MS method; type: ADME, organism-based; details: in vivo; how it was run: as §5
Plasmodium berghei [9] = assay: Antimalarial activity against GFP-fused Plasmodium berghei ANKA infected in mouse assessed as reduction in parasitemia at 30 mg/kg, po administered once daily for 4 days by flow cytometry relative to control; type: functional; set-up: scale not given: the % may be the effect or the level left; how it was run: as §2
[10] = Half life in C57/Bl6 mouse at 2.5 mg/kg, iv by LC-MS method; type: ADME, organism-based; details: in vivo; how it was run: as §1
Plasmodium berghei [11] = assay: Antimalarial activity against GFP-fused Plasmodium berghei ANKA infected in mouse assessed as reduction in parasitemia at 50 mg/kg, po administered once daily for 4 days by flow cytometry relative to control; type: functional; set-up: scale not given: the % may be the effect or the level left; how it was run: as §2
Plasmodium berghei [12] = assay: Antimalarial activity against GFP-fused Plasmodium berghei ANKA infected in mouse assessed as protection against parasitemia at 3 mg/kg, po administered once daily for 4 days measured 30 days post infection by light microscopy; type: functional, organism-based; how it was run: as §2
[13] = Half life in C57/Bl6 mouse at 10 mg/kg, po administered via gavage by LC-MS method; type: ADME, organism-based; details: in vivo; how it was run: as §5
[14] = Cmax in C57/Bl6 mouse at 10 mg/kg, po administered via gavage by LC-MS method; type: ADME, organism-based; set-up: dose 10 mg/kg, route oral; details: in vivo; how it was run: as §5
[15] = Kinetic solubility of the compound in FaSSIF at pH 6.5 after 2 hrs by shake flask method; type: physicochemical; details: read-out: Kinetic_solubility
Plasmodium falciparum [16] = assay: Anti-plasmodial activity against chloroquine-sensitive Plasmodium falciparum NF54 late 4/5 stage gametocytes after 48 hrs by luciferin-luciferase reaction based bioluminescence assay; type: functional; details: NF54, 48 h
[17] = Selectivity index, ratio of IC50 for CHO cells to IC50 for chloroquine-sensitive Plasmodium falciparum NF54; type: toxicity; details: hamster, read-out: Ratio IC50
How it was run: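 Selectivity index = IC50 CHO / IC50 PfNF54.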

[18] = Tmax in C57/Bl6 mouse at 10 mg/kg, po administered via gavage by LC-MS method; type: ADME, organism-based; details: in vivo; how it was run: as §5
Plasmodium berghei [19] = assay: Antimalarial activity against GFP-fused Plasmodium berghei ANKA infected in mouse assessed as protection against parasitemia at 10 mg/kg, po administered once daily for 4 days measured 30 days post infection by light microscopy; type: functional, organism-based; how it was run: as §2
[20] = Clearance in C57/Bl6 mouse at 2.5 mg/kg, iv by LC-MS method; type: ADME, organism-based; details: in vivo; how it was run: as §1
[21] = Metabolic stability in human liver microsomes assessed as compound remaining at 1 uM in presence of NADPH after 30 mins by LC-MS/MS analysis; type: ADME, microsome; details: read-out: Stability
How it was run: (§6)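 Mouse and human liver microsomes; % compound remaining after 30 min.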

Huh-7 = assay: Cytotoxicity against human HuH7 cells at 1 to 10 uM after 48 hrs by Alamarblue assay; type: cell-based; details: huh-7, 48 h
Plasmodium berghei [22] = assay: Antimalarial activity against GFP-fused Plasmodium berghei ANKA infected in mouse assessed as reduction in parasitemia at 3 mg/kg, po administered once daily for 4 days by flow cytometry relative to control; type: functional; set-up: scale not given: the % may be the effect or the level left; how it was run: as §2
Plasmodium falciparum [23] = assay: Anti-plasmodial activity against multidrug resistant Plasmodium falciparum K1 by [3H]-hypoxanthine incorporation assay; type: functional; how it was run: as §3
Mus musculus [24] = assay: AUC (0 to infinity) in C57/Bl6 mouse at 2.5 mg/kg, iv by LC-MS method; type: ADME, organism-based; set-up: dose 2.5 mg/kg, time infinity, route intravenous; details: in vivo; how it was run: as §1
Plasmodium berghei [25] = assay: Antimalarial activity against GFP-fused Plasmodium berghei ANKA infected in mouse assessed as mouse mean survival days at 3 mg/kg, po administered once daily for 4 days; type: functional; how it was run: as §4
Plasmodium berghei [26] = assay: Antimalarial activity against GFP-fused Plasmodium berghei ANKA infected in mouse assessed as mouse mean survival days at 10 mg/kg, po administered once daily for 4 days; type: functional; how it was run: as §4
Plasmodium berghei [27] = assay: Antimalarial activity against GFP-fused Plasmodium berghei ANKA infected in mouse assessed as reduction in parasitemia at 10 mg/kg, po administered once daily for 4 days by flow cytometry relative to control; type: functional; set-up: scale not given: the % may be the effect or the level left; how it was run: as §2
[28] = Metabolic stability in Balb/c mouse liver microsomes assessed as compound remaining at 1 uM in presence of NADPH after 30 mins by LC-MS/MS analysis; type: ADME, microsome; details: read-out: Stability; how it was run: as §6
Plasmodium berghei [29] = assay: Antimalarial activity against GFP-fused Plasmodium berghei ANKA infected in mouse assessed as mouse mean survival days at 6 mg/kg, po administered once daily for 4 days; type: functional
Plasmodium berghei [30] = assay: Antimalarial activity against GFP-fused Plasmodium berghei ANKA infected in mouse assessed as reduction in parasitemia at 12.5 mg/kg, po administered once daily for 4 days by flow cytometry relative to control; type: functional; set-up: scale not given: the % may be the effect or the level left
Plasmodium berghei [31] = assay: Antimalarial activity against GFP-fused Plasmodium berghei ANKA infected in mouse assessed as reduction in parasitemia at 25 mg/kg, po administered once daily for 4 days by flow cytometry relative to control; type: functional; set-up: scale not given: the % may be the effect or the level left
Plasmodium berghei [32] = assay: Antimalarial activity against GFP-fused Plasmodium berghei ANKA infected in mouse assessed as mouse mean survival days at 12.5 mg/kg, po administered once daily for 4 days; type: functional
Plasmodium berghei [33] = assay: Antimalarial activity against GFP-fused Plasmodium berghei ANKA infected in mouse assessed as mouse mean survival days at 25 mg/kg, po administered once daily for 4 days; type: functional
Plasmodium berghei [34] = assay: Antimalarial activity against GFP-fused Plasmodium berghei ANKA infected in mouse assessed as reduction in parasitemia at 6 mg/kg, po administered once daily for 4 days by flow cytometry relative to control; type: functional; set-up: scale not given: the % may be the effect or the level left

CCNCCNc1cc(-c2ccc(C(F)(F)F)cc2)c(C#N)c2nc3cc(Cl)cc(Cl)c3n12
Ratio IC50 (Plasmodium falciparum [1]): 1.2
Vd [2]: 19 L/kg
Activity (Plasmodium berghei [3]): Active
IC50 (Plasmodium falciparum [4]): 30 nM
MSD (Plasmodium berghei [5]): 30 days
MSD (Plasmodium berghei [6]): 30 days
AUC (Mus musculus [7]): 11.4 µM·h
IC50 (CHO): 11200 nM
bioavailability [8]: 30%
Activity (Plasmodium berghei [9]): 99.4%
half-life [10]: 21 h
Activity (Plasmodium berghei [11]): 98%
Activity (Plasmodium berghei [12]): inactive
half-life [13]: 21 h
Cmax [14]: 220 nM
solubility kinetic at 2 h [15]: 20 µM (≈ 9.85 µg/mL)
IC50 (Plasmodium falciparum [16]): 1440 nM
selectivity ratio [17]: 431
Tmax [18]: > 10 h
Activity (Plasmodium berghei [19]): inactive
clearance [20]: 11 mL/min/kg
remaining at 0.5 h, 1 µM [21]: 87%
Activity (Huh-7): Non-Toxic
Activity (Plasmodium berghei [22]): 99.4%
IC50 (Plasmodium falciparum [23]): 40 nM
AUC (Mus musculus [24]): 9.52 µM·h
MSD (Plasmodium berghei [25]): 16 days
MSD (Plasmodium berghei [26]): 18 days
Activity (Plasmodium berghei [27]): 99.4%
remaining at 0.5 h, 1 µM [28]: 87%

CCNCCNc1cc(-c2ccc(C(F)(F)F)cc2)c(C#N)c2nc3ccccc3n12.Cl
MSD (Plasmodium berghei [5]): 14 days
MSD (Plasmodium berghei [29]): 7 days
Activity (Plasmodium berghei [11]): 96%
Activity (Plasmodium berghei [30]): 81%
Activity (Plasmodium berghei [31]): 96%
MSD (Plasmodium berghei [32]): 14 days
MSD (Plasmodium berghei [33]): 14 days
Activity (Plasmodium berghei [22]): <40%
Activity (Plasmodium berghei [34]): 38%
MSD (Plasmodium berghei [25]): 4 days
